Measured values: paper PMC8131326 (The Journal of Biological Chemistry, 2021)

Experiments:
[1] = test system: human Kv1.1; assay: Whole-cell patch clamp, HEK 293T cells expressing Kv1.1; format: cell-based; details: 0.2 mM TEA; n = 5
Summary of the method: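 HEK 293T cells carrying plasmids for human Kv1.1 plus EGFP. Whole-cell patch clamp at room temperature after holding at −70 mV for 4 min, filtered at 2 kHz and digitized at 20 kHz. Currents elicited by a +10 mV depolarization were compared before and after application of the test agent.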

[2] = test system: carrageenan-induced paw edema in mice; assay: Carrageenan-induced paw edema assay; format: in vivo, Kunming mice; details: FS48 1.5 mg/kg
Summary of the method: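 Male and female Kunming mice, randomized into four groups of six. Test compound (1.5 mg/kg), saline or aspirin (5 mg/kg) given i.p. 1 h before intraplantar 1% carrageenan in saline (50 μl) into the right hind paw. Paw volume to the ankle measured by plethysmometer before injection and at 2–24 h; swelling taken as Δvolume. In a second set, paws were excised at 4 h for histology, cytokine and MPO assays. Mean ± SEM, n = 6.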

[3] = test system: Kv current of LPS-activated Raw 264.7 cells; assay: Kv currents of LPS-activated Raw 264.7 macrophages; format: cell-based, murine
Summary of the method: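 Raw 264.7 cells in DMEM/10% FBS at 37 °C, 5% CO2, LPS-activated. Whole-cell patch clamp at room temperature, held at −70 mV for 4 min to equilibrate, filtered at 2 kHz and digitized at 20 kHz, 80% series-resistance compensation. Currents compared before and after test compound or 100 nM MgTx, with amplitude taken at +40 mV. I–V curves used 150-ms steps from −50 to +40 mV, 10 mV increments, 2 s intervals. Mean ± SEM, at least four experiments.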

[4] = test system: Kv1.3 expression in Raw 264.7 cells; assay: Kv1.3 channel mRNA and protein expression in LPS-activated Raw 264.7 cells; format: cell-based, murine; details: 3 μM FS48, 100 nM MgTx, 100 ng/ml LPS
Summary of the method: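 Raw 264.7 cells activated with 100 ng/ml LPS and exposed to test compound (3 μM) or MgTx (100 nM) for 24 h. Kv1.3 mRNA: Trizol RNA extraction, SYBR qRT-PCR (95 °C 5 min; 40 cycles of 95 °C 15 s / 60 °C 45 s), normalized to GAPDH by 2−ΔΔCT, in triplicate. Kv1.3 protein: western blot with primary antibody 1:2000 overnight at 4 °C, HRP chemiluminescence, densitometry against GAPDH, in triplicate.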

[5] = test system: NO production in Raw 264.7 cells; assay: LPS-induced NO production and iNOS mRNA in Raw 264.7 cells; format: cell-based, murine; details: 100 ng/ml LPS
Summary of the method: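 Nitrite: 5 × 10^4 Raw 264.7 cells/well grown overnight, then given test compound (0.1–10 μM) plus 100 ng/ml LPS (E. coli O55:B5) for 24 h; supernatant assayed by Griess reagent at 540 nm. MgTx 100 nM served as positive control; cells without compound and/or LPS as negative controls; repeated four times. iNOS mRNA: 3 μM compound plus LPS for 8 h, SYBR qRT-PCR normalized to GAPDH (2−ΔΔCT), fold change versus untreated, in triplicate.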

Compound: CC[N+](CC)(CC)CC [TEA, tetraethylammonium]
- reduction of Kv1.1 current by TEA [1]: 31.81 ± 1.98%

Compound: CC(=O)Oc1ccccc1C(=O)O [aspirin]
- carrageenan-induced secretion of IL-1β, IL-6, and TNF-α in paw tissues ([2]; aspirin 5 mg/kg i.p., 4 h after carrageenan): diminished
- leukocyte infiltration in paw (histological analysis) ([2]; aspirin 5 mg/kg i.p., 4 h after carrageenan, HE stain): obviously reduced
- suppression of hind paw edema at 4 h versus model group ([2]; aspirin 5 mg/kg, intraperitoneally 1 h before carrageenan (1%, 50 μl), 4 h, n = 6): approximately 44.79%

Compound: MgTx: a highly specific Kv1.3 blocker, positive control (UniProtKB P40755) (TIINVKCTSPKQCLPPCKAQFGQSAGAKCMNGKCKCYPH; UniProt P40755 1-39, looked up)
- Kv currents at all test voltages (−50 to +40 mV) ([3]; 1 μM FS48 or 100 nM MgTx, LPS-activated Raw 264.7 cells, n = 4): reduced markedly
- reduction of amplitude of Kv current of LPS-activated macrophages ([3]; at +40 mV, 100 nM MgTx, 10 μM FS48): 59.45 ± 2.79%
- Kv1.3 mRNA expression induced by LPS ([4]; real-time PCR): greatly reduced
- decrease of Kv1.3 protein expression induced by LPS ([4]; 24 h, western blot normalized to GAPDH): 76.15 ± 13.81%
- inhibition of LPS-induced nitrite production ([5]; 10 μM FS48, 100 nM MgTx, 24 h, Griess reagent): about 37.65%
- LPS-induced increase of mRNA level of iNOS ([5]; exposure for 8 h, 3 μM FS48, qRT-PCR): evidently inhibited
- effect on the second phase of carrageenan-induced paw edema ([2]; MgTx 0.4179 mg/kg, intraperitoneally 1 h before carrageenan): remarkable anti-inflammatory effects
